This is a sample that favours compounds with a hit; in the whole collection about 1.8% have one here.
GalR3 antag: human GalR3 antagonism; O60755; HEK293 GalR3-CNG cAMP membrane potential fluorescence; galR3 body fused to GalR1 C-terminus; inhibition, % at 3 µM; 360,000 tested, 0.44% active;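 active = inhibition above the screen-wide average plus 3 SD, cut at about 13% in these data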;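 note: forskolin and galanin both at EC90 stimulate the cells; cAMP rise reported by CNG channel membrane potential dye signal; 0% = forskolin plus galanin with DMSO and 100% = forskolin alone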
NR2E3 ag-1: NR2E3 (human) agonism; GST-NR2E3/biotin-RetCOR TR-FRET, 1536-well; Q9Y5X4; 320,000 tested, 0.12% active; inhibition of corepressor binding, % at 4.78 µM;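 active = percent inhibition above the cutoff of mean plus 3 SD of all tested compounds, set per screening campaign, cut at about 20% in these data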;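 note: 0% = DMSO wells and 100% = biotin wells as full block of FRET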
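Test system – NR2E3–RetCOR corepressor complex · Quantity – NR2E3 fusion 1.35 nM · Buffer or medium – Tris pH 7.5 · Incubation – Compound–protein incubation for 5 h at 4 °C · Technique – TR-FRET, Eu(K)-anti-GST donor, streptavidin-D2 acceptor, ex 340, em 617/671 nm · Evaluation – percent inhibition of 671/617 nm emission ratio versus biotin and DMSO controls · Plate – 1536-well format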
PG9 Ab binder: PG9 antibody binding by small molecule; AID 624416; 360,000 tested, 0.43% active; inhibition, % at 6.7 µM; TR-FRET gp120-PG9 antibody binding; in the data active = inhibition above about 8.5%
Rev-erbA mod: modulates human Rev-erb alpha binding to DNA. P20393. Rev-erbα–FITC-DNA binding, fluorescence polarization, 90 min. activity, % at 10 µM. 370,000 tested, 0.79% active;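 active = activity above about 14%, limit read from the data; passing the limit was not always enough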;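 note: 0% = DMSO wells with 35 nM protein and 100% = DMSO wells with 750 nM protein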
Target sequence (P20393 whole entry, looked up): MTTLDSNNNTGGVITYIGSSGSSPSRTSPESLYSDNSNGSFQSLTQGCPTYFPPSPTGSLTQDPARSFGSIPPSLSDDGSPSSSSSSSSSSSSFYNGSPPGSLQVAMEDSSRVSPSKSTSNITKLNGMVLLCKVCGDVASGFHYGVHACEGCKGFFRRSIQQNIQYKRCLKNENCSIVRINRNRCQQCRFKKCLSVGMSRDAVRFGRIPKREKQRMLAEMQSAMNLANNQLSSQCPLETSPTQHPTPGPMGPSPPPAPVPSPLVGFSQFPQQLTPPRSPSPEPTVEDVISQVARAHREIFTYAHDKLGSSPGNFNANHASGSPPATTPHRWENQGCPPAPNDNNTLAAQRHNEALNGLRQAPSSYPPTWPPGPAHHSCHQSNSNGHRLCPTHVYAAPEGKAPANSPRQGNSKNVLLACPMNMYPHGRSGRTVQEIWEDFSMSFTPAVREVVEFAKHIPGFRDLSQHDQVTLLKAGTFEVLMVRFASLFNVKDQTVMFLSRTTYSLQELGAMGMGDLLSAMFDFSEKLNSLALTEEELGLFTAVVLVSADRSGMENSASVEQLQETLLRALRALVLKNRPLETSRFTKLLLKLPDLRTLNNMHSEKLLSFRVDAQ
NR2E3 ag-2: activates human NR2E3 receptor; inhibition of corepressor binding, % at 3.98 µM; 360,000 tested, 0.35% active; CHO-S Gal4-NCOR/VP16-NR2E3 two-hybrid, luciferase; Q9Y5X4;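 active = inhibition above the mean of all tested compounds plus 3 SD, cut at about 70% in these data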;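 note: 0% = DMSO with NR2E3 transfected cells and 100% = cells lacking NR2E3 construct; higher means lower luciferase signal from less NR2E3 corepressor binding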
PG9 binder conf: confirmation of small molecules binding HIV-1 gp120 antibody PG9; shares compounds with PG9 Ab binder; TR-FRET PG9 antibody binding, biochemical; inhibition, % at 6.7 µM; 1,500 tested, 90% active; in the data active = inhibition above about 9%
PGV04 counter: counter-screen for PG9 binders: binding control antibody PGV04; shares compounds with PG9 Ab binder; TR-FRET PGV04 antibody-gp120 binding, biochemical; inhibition, % at 6.7 µM; 1,500 tested, 95% active; AID 651604; in the data active = inhibition above about 9.5%
PG9 bind DR: PG9 antibody binding, dose response | shares compounds with PG9 Ab binder | TR-FRET PG9 antibody-gp120 binding inhibition | IC50, µM | 95 tested, under 10 active | AID 651848; in the data active = IC50 below about 10 µM
PGV04 DR counter: PGV04 binding, dose response counter-screen; 95 tested, 20% active; AID 651937; shares compounds with PG9 Ab binder; TR-FRET binding to control antibody PGV04; IC50, µM
PG126 binding DR: binds control antibody PG126 in PG9 counter-screen; shares compounds with PG9 Ab binder; 95 tested, 20% active; AID 651939; IC50, µM; TR-FRET binding to antibody PG126, counterscreen
* marks the source's active call; other numbers are inactive results; i = inactive; nt = not tested or not shown. Cut-off read from the data, not from the text of the source, unless noted: active = IC50 below about 9 µM; inactive = the rest.

SMILES	GalR3 antag	NR2E3 ag-1	PG9 Ab binder	Rev-erbA mod	NR2E3 ag-2	PG9 binder conf	PGV04 counter	others
Cc1cccc2cc(C#N)c(SCC(=O)NNC(=O)Cc3ccccc3)nc12	-6	2	17*	13	12	35*	28*
Cc1cc(-c2n[nH]c(=S)n2N=Cc2ccc(O)cc2)n[nH]1	nt	nt	nt	-1	nt	nt	nt
COc1cc(C(=O)Nc2nc3ccc(C)cc3s2)ccc1OCc1c(C)noc1C	3	4	12*	14	-37	21*	26*
COc1ccc2nc(C)cc(SCC(=O)Nc3c(C)cccc3C)c2c1	-4	3	10*	3	-3	27*	33*
Cc1ccc(C2C(C#N)=C(N)SC(N)=C2C#N)cc1	5	nt	13*	1	-3	7	8
CCOc1ccc(C(=O)Nc2ccc(NC(=O)c3ccco3)c(Cl)c2)cc1Br	1	-34	36*	11	-30	32*	44*
Cc1ccc(S(=O)(=O)N2CCC(C(=O)Nc3ccc4c(c3)OCO4)CC2)cc1	-8	6	0	-3	-10	nt	nt
COc1ccc2[nH]c3c(Cl)ncnc3c2c1	-7	1	-1	6	23	nt	nt
CCCc1cc(=O)n2[nH]c(-c3cccc(Br)c3)cc2n1	-7	3	16*	23	-119	18*	29*
CCOC(=O)[C@@]12CN(C(=O)OC(C)(C)C)CC=C1N(Cc1ccc(OC)cc1)C(=O)[C@H]2CC(=O)NCc1ccccc1	nt	nt	nt	-2	nt	nt	nt
NS(=O)(=O)c1ccc(NC(=O)c2ccc(-c3ccccc3)cc2)cc1	-3	nt	9.3*	3	-28	13*	25*
CCOc1ccc(-n2c(-c3ccccc3)c[n+]3c2CCC3)cc1	-4	-2	0	-1	10	nt	nt
c1ccc(-c2nccc(-c3ccc(-n4cnc5ccccc54)cc3)n2)cc1	-6	-17	15*	-5	3	19*	14*	PG9 bind DR=i;PGV04 DR counter=i;PG126 binding DR=i
O=c1cc(-c2ccccc2)oc2ccc3ccccc3c12	-5	nt	15*	13	-89	16*	24*
CCOc1cc2[nH]c(=S)n(Cc3ccc(C(=O)NCCCOC)cc3)c(=O)c2cc1OCC	-9	-1	23*	13	-14	8	13*
COc1ccc2[nH]c3c(=S)nc[nH]c3c2c1	0	-3	50*	0	-23	26*	26*	PG9 bind DR=>67;PGV04 DR counter=>67;PG126 binding DR=>67
Cc1ccc2cc(N)ccc2n1	3	nt	0	-4	-6	nt	nt
CCC(=O)N(C)C[C@@H]1[C@H](c2ccc(C3=CCCCC3)cc2)[C@H](CO)N1C(=O)CC	nt	nt	nt	4	nt	nt	nt
Cc1cc(C)cc(NC(=O)C2CCN(S(=O)(=O)c3ccc4[nH]c(=O)ccc4c3)CC2)c1	nt	1	13*	6	-18	16*	30*
O=c1c(-c2ccccc2)c(O)c2c(n1-c1ccccc1)CCCC2	-8	0	0	-3	4	nt	nt
O=C(NC1CCSc2ccccc21)c1ccc(C(F)(F)F)cc1 (centres undefined)	-10	6	11*	3	-3	11*	18*
O=[N+]([O-])c1ccc(S(=O)(=O)Nc2nc(-c3ccccc3)cs2)cc1	-4	3	0	2	24	nt	nt
CCOC(=O)[C@@]12CCCC3=C1N(CCC3)C(=O)[C@H]2CC(=O)NCc1ccccc1	nt	nt	nt	-1	nt	nt	nt
O=[N+]([O-])c1ccc(N2CCN(Cc3ccccc3)CC2)s1	-8	-5	-2	19	-5	nt	nt
CCc1nc2ccc(C(=O)N3CCN(S(=O)(=O)CC)CC3)cn2c1N(CC)Cc1cccc(Br)c1	-5	nt	1	-7	24	nt	nt
SMILES	GalR3 antag	NR2E3 ag-1	PG9 Ab binder	Rev-erbA mod	NR2E3 ag-2	PG9 binder conf	PGV04 counter	others
COC(=O)C[C@@H]1CC[C@H]2[C@H](COc3ccc(NC(=O)Nc4ccc(C#N)cc4)cc3C(=O)N2C)O1	nt	nt	nt	-1	nt	nt	nt
COc1ccc(NC(=O)Cn2cc(C#N)c3ccccc32)cc1	-6	2	-1	6	-23	nt	nt
CCc1cc(=O)oc2cc(C)cc(O)c12	-2	3	15*	1	11	14*	20*
CCOc1cc2[nH]c(=S)n(Cc3ccc(C(=O)NCCCN(CC)CC)cc3)c(=O)c2cc1OCC	-7	2	-1	3	11	nt	nt
C=C(C)Cn1c(SCC(=O)N/N=C(\C)c2ccc(Br)cc2)nnc1-c1ccc(Br)cc1	nt	nt	nt	0	nt	nt	nt
COc1ccc(C(=O)OCCN(C)C2CN(Cc3cn(Cc4ccccc4Cl)nn3)S(=O)(=O)C2)cc1OC (centres undefined)	nt	nt	nt	0	nt	nt	nt
O=C1COc2ccc(C(=O)COC(=O)c3ccc(F)cc3Cl)cc2N1	-5	nt	32*	14	-13	37*	47*
CCOC(=O)CC[C@@]1(C(=O)OCC)C[C@@H](CC(=O)NCCc2ccccc2OC)C(=O)N2CCCC=C21	nt	nt	nt	3	nt	nt	nt
COc1ccccc1Cc1c(-c2ccc(Cl)cc2)nc2ccc(C)cn12	-7	nt	-1	-4	nt	nt	nt
COc1ccc(CNC(=O)c2sc(=O)n(Cc3ccc(C)cc3)c2C)cc1OC	-4	nt	-1	-8	23	nt	nt
Cc1ccc(S(=O)(=O)Nc2nc3ccccc3nc2Nc2cccc(S(=O)(=O)N3CCCC3)c2)cc1	-5	-1	9.8*	1	-7	12*	14*
COCCNC(=O)c1cc(-c2cccnc2)nc2ccc(Br)cc12	-2	8	8.6*	-3	-5	8	14*
CN(C)c1ccc(-c2cccc(C3CC=CC4C3C(=O)N(Cc3ccccc3)C4c3ccc4ccccc4c3)c2)cc1 (centres undefined)	-2	0	26*	9	-51	36*	48*
Cc1cc2ccccc2nc1SCC(=O)NC1CCCC1	-3	12	9.7*	5	16	15*	18*
Cc1nc(NCC2CCCO2)c2nnn(Cc3ccccc3)c2n1 (centres undefined)	-7	3	-1	-7	1	nt	nt
CCC(C(=O)NC1CCCCC1)n1c2ccccc2c2nc(=O)cc(C)n21 (centres undefined)	-2	-2	16*	-1	-11	8	9.5*
Cc1ccc(-n2c(SCC(=O)c3ccc(O)c(O)c3)nnc2-c2ccccc2)cc1	nt	nt	nt	-25	nt	nt	nt
CC(=O)Nc1ccc(S(=O)(=O)Nc2nc3ccccc3nc2-n2ccc(=NC(=O)c3ccc(F)cc3)cc2)cc1	9	0	41*	9	-2	50*	81*
N#CC(C#N)=C1C=C2C=C(N3CCCCC3)CCC2CC1 (centres undefined)	nt	-6	nt	nt	nt	nt	nt

Screening data: PubChem, several laboratories
